What was measured:
Type in all cases: functional
A-431 [1] = experiment: Growth inhibition of human A431 cells after 72 hrs y MTT assay; details: A-431, 72 h
Procedure, shortened: (§1)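 Cells kept in DMEM with 10% FBS, 10 mM sodium bicarbonate, penicillin, streptomycin and 4 mM glutamine at 37 °C under 5% CO2. Log-phase cells were plated in duplicate at 2500–4000 cells/well. After 24 h, compound in medium was added; analogue stocks were 40 mM in DMSO. Growth was read after 72 h by MTT absorbance at 540 nm in dose-response testing.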

MCF7 [2] = experiment: Growth inhibition of human MCF7 cells after 72 hrs y MTT assay; details: MCF7, 72 h; procedure, shortened: as §1
[3] = Growth inhibition of human BE(2)-C cells after 72 hrs y MTT assay; procedure, shortened: as §1
SW480 [4] = experiment: Growth inhibition of human SW480 cells after 72 hrs y MTT assay; details: SW480, 72 h; procedure, shortened: as §1
NCI-H460 [5] = experiment: Growth inhibition of human H460 cells after 72 hrs y MTT assay; details: NCI-H460, 72 h; procedure, shortened: as §1
A2780 = experiment: Growth inhibition of human A2780 cells after 72 hrs y MTT assay; details: A2780, 72 h; procedure, shortened: as §1
HT-29 [6] = experiment: Growth inhibition of human HT-29 cells after 72 hrs y MTT assay; details: HT-29, 72 h; procedure, shortened: as §1
[7] = Growth inhibition of human SJ-G2 cells after 72 hrs y MTT assay; details: SJ-G2, 72 h; procedure, shortened: as §1
DU-145 [8] = experiment: Growth inhibition of human DU145 cells after 72 hrs y MTT assay; details: DU-145, 72 h; procedure, shortened: as §1
MCF7 [9] = experiment: Growth inhibition of human MCF7 cells at 100 uM after 72 hrs y MTT assay; details: Homo sapiens, MCF7, 72 h; read-out: GI
Procedure, shortened: (§2)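 Log-phase cells in supplemented DMEM (10% FBS, 4 mM glutamine, antibiotics; 37 °C, 5% CO2) were plated in duplicate at 2500–4000 cells/well. Compound was added 24 h later at a fixed 100 µM, from 40 mM DMSO stocks. After 72 h, MTT absorbance was read at 540 nm and expressed as percent growth inhibition; 100% means total inhibition.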

A-431 [10] = experiment: Growth inhibition of human A431 cells at 100 uM after 72 hrs y MTT assay; procedure, shortened: as §2
[11] = Growth inhibition of human BE(2)-C cells at 100 uM after 72 hrs y MTT assay; details: Homo sapiens, BE(2)-C, 72 h; read-out: GI; procedure, shortened: as §2
SW480 [12] = experiment: Growth inhibition of human SW480 cells at 100 uM after 72 hrs y MTT assay; details: Homo sapiens, SW480, 72 h; read-out: GI; procedure, shortened: as §2
NCI-H460 [13] = experiment: Growth inhibition of human H460 cells at 100 uM after 72 hrs y MTT assay; procedure, shortened: as §2
DU-145 [14] = experiment: Growth inhibition of human DU145 cells at 100 uM after 72 hrs y MTT assay; procedure, shortened: as §2
[15] = Growth inhibition of human SJ-G2 cells at 100 uM after 72 hrs y MTT assay; details: Homo sapiens, SJ-G2, 72 h; read-out: GI; procedure, shortened: as §2
HT-29 [16] = experiment: Growth inhibition of human HT-29 cells at 100 uM after 72 hrs y MTT assay; details: Homo sapiens, HT-29, 72 h; read-out: GI; procedure, shortened: as §2

Row | Compound | GI50 (A-431 [1]) [µM] | GI50 (MCF7 [2]) [µM] | GI50 [3] [µM] | GI50 (SW480 [4]) [µM] | GI50 (NCI-H460 [5]) [µM] | GI50 (A2780) [µM] | GI50 (HT-29 [6]) [µM] | GI50 [7] [µM] | GI50 (DU-145 [8]) [µM] | inhibition of growth at 100 µM (MCF7 [9]) [%] | growth inhibition (GI) (A-431 [10]) [%] | inhibition of growth at 100 µM [11] [%] | inhibition of growth at 100 µM (SW480 [12]) [%] | growth inhibition (GI) (NCI-H460 [13]) [%] | growth inhibition (GI) (DU-145 [14]) [%] | inhibition of growth at 100 µM [15] [%] | inhibition of growth at 100 µM (HT-29 [16]) [%]
1 | O=C1O[C@H](O)[C@@H]2[C@H]1[C@H]1CC[C@@H]2O1 | > 100 | > 100 | 28 | > 100 | > 100 | > 100 | 14 | 15 | > 100 | – | – | – | – | – | – | – | –
2 | C=CCO[C@H]1OC(=O)[C@H]2[C@@H]1[C@@H]1CC[C@H]2O1 | > 100 | > 100 | – | – | > 100 | – | – | – | > 100 | – | – | – | – | – | – | – | –
3 | C=CCO[C@@H]1OC(=O)[C@H]2[C@@H]1[C@@H]1CC[C@H]2O1 | > 100 | > 100 | > 100 | > 100 | > 100 | > 100 | – | – | > 100 | – | – | – | – | – | – | – | –
4 | C/C=C/CO[C@H]1OC(=O)[C@H]2[C@@H]1[C@@H]1CC[C@H]2O1 | > 100 | 77 | 84 | 93 | > 100 | 57 | 42 | 55 | > 100 | – | – | – | – | – | – | – | –
5 | C/C=C/CO[C@@H]1OC(=O)[C@H]2[C@@H]1[C@@H]1CC[C@H]2O1 | > 100 | > 100 | 63 | > 100 | > 100 | > 100 | 31 | 35 | > 100 | – | – | – | – | – | – | – | –
6 | C#CCCCCO[C@H]1OC(=O)[C@H]2[C@@H]1[C@@H]1CC[C@H]2O1 | > 100 | > 100 | > 100 | > 100 | > 100 | > 100 | 51 | 55 | > 100 | – | – | – | – | – | – | – | –
7 | CCO[C@H]1OC(=O)[C@H]2[C@@H]1[C@@H]1CC[C@H]2O1 | > 100 | > 100 | > 100 | > 100 | > 100 | > 100 | 77 | 49 | > 100 | – | – | – | – | – | – | – | –
8 | CCCCCO[C@H]1OC(=O)[C@H]2[C@@H]1[C@@H]1CC[C@H]2O1 | 68 | 27 | 38 | 39 | > 100 | 20 | 32 | 37 | > 100 | – | – | – | – | – | – | – | –
9 | CCCCCCO[C@@H]1OC(=O)[C@H]2[C@@H]1[C@@H]1CC[C@H]2O1 | > 100 | > 100 | > 100 | > 100 | > 100 | > 100 | – | – | > 100 | – | – | – | – | – | – | – | –
10 | CCCCCCCCO[C@H]1OC(=O)[C@H]2[C@@H]1[C@@H]1CC[C@H]2O1 | 72 | 36 | 51 | 49 | > 100 | 28 | 40 | 45 | 86 | – | – | – | – | – | – | – | –
11 | CC(C)O[C@H]1OC(=O)[C@H]2[C@@H]1[C@@H]1CC[C@H]2O1 | > 100 | > 100 | 44 | 94 | > 100 | > 100 | 19 | 21 | > 100 | – | – | – | – | – | – | – | –
12 | CC(C)(C)O[C@H]1OC(=O)[C@H]2[C@@H]1[C@@H]1CC[C@H]2O1 | > 100 | > 100 | > 100 | > 100 | > 100 | > 100 | 52 | 48 | > 100 | – | – | – | – | – | – | – | –
13 | O=C1O[C@H](OC2CCCCC2)[C@@H]2[C@H]1[C@H]1CC[C@@H]2O1 | > 100 | > 100 | > 100 | > 100 | > 100 | > 100 | 45 | 41 | > 100 | – | – | – | – | – | – | – | –
14 | CCOP(=O)(OCC)OCCCO[C@H]1OC(=O)[C@H]2[C@@H]1[C@@H]1CC[C@H]2O1 | 87 | 20 | 9 | 9 | > 100 | 22 | 17 | 43 | 84 | – | – | – | – | – | – | – | –
15 | O=C1O[C@H](OCCCOP(=O)(Oc2ccccc2)Oc2ccccc2)[C@@H]2[C@H]1[C@H]1CC[C@@H]2O1 | > 100 | > 100 | > 100 | > 100 | > 100 | > 100 | 40 | 40 | > 100 | – | – | – | – | – | – | – | –
16 | O=C1O[C@H](OCCCOP(=O)(OCC(Cl)(Cl)Cl)OCC(Cl)(Cl)Cl)[C@@H]2[C@H]1[C@H]1CC[C@@H]2O1 | > 100 | 89 | > 100 | > 100 | > 100 | 81 | 37 | 41 | > 100 | – | – | – | – | – | – | – | –
17 | O=C1O[C@H](OCCCOP(=O)(O)O)[C@@H]2[C@H]1[C@H]1CC[C@@H]2O1 | 52 | 45 | 67 | 65 | – | 33 | 42 | 57 | 65 | – | – | – | – | – | – | – | –
18 | CCCCOC1OC(=O)[C@H]2[C@@H]1[C@@H]1CC[C@H]2O1 (single isomer, unassigned) | > 100 | > 100 | 93 | > 100 | > 100 | > 100 | 50 | 32 | > 100 | – | – | – | – | – | – | – | –
19 | O=C1O[C@@H](OCC2CO2)[C@@H]2[C@H]1[C@H]1CC[C@@H]2O1 (stereo in doubt; 22) | – | – | – | – | – | – | – | – | – | 40 | 28 | 38 | 28 | 14 | 30 | 76 | 74
20 | O=C1OC(=O)C2C3CCC(O3)C12 (centres undefined) [DEMETHYL-CANTHARIDIN] | 72 | 34 | 36 | 41 | > 100 | 27 | 23 | 23 | 90 | – | – | – | – | – | – | – | –

Source: ChEMBL document CHEMBL2040765, “Synthesis and anticancer activity of a series of norcantharidin analogues” (2012)
